In paper PMC5616077 (Toxicology Reports, 2016):
Entries after “also recorded” stand apart in the source; their conditions may differ.

Tests used:
HaCaT AHR-KD cells [1] = assay: Targeted metabolomics; format: cell-based, human; conditions: 48 h
Outline: (§1)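 Cells in DMEM with 10% FCS were seeded at 1 × 10^5 cells/mL and exposed 24 h later for 48 h, 4 replicates; vehicle controls got 0.1% DMSO. Cells were washed with ice-cold 155 mM ammonium formate pH 7.4, pelleted, weighed and snap-frozen. Extracts went on the p180 kit with isotope-labelled standards, phenylisothiocyanate derivatisation and 5 mM ammonium acetate/methanol extraction. Read by LC–MS/MS (positive) and FIA-MS/MS (±), MRM; μM normalised to pellet weight.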

MTT assay [2] = format: cell-based, human; conditions: human, HaCaT wild-type (WT) cells; for EC50 at 48 h: calculated EC50 (cytotoxicity, viability), HaCaT WT, MTT
HaCaT WT cells [3] = assay: Targeted metabolomics; format: cell-based, human; conditions: 48 h; for change of Gln level vs control (in words) / change of PCaa_C36:2 level vs control (in words) / C4:1 concentration / C4 concentration / C6 (C4:1-DC) concentration / C10:2 concentration / C12-DC concentration / C12:1 concentration / C18:1-OH concentration / C18:2 concentration / Gln concentration / PCaa_C32:2 concentration / PCaa_C36:2 concentration / PCae_C32:1 concentration / PCae_C34:2 concentration / PCae_C34:3 concentration / PCae_C36:2 concentration / PCae_C36:3 concentration / PCae_C38:1 concentration / PCae_C38:2 concentration / PCae_C38:3 concentration / PCae_C38:4 concentration / PCae_C40:4 concentration / PCae_C40:5 concentration / SM_C16:1 concentration / alpha-AAA concentration / change of alpha-AAA level vs control (in words) / change of carnitines (e.g. C18:2) vs control (in words): BAP 1 μM, DALP 0.01 μM; for change of Gln level vs control (in words) / change of PCaa_C36:2 level vs control (in words) / C4:1 concentration / C4 concentration / C6 (C4:1-DC) concentration / C10:2 concentration / C12-DC concentration / C12:1 concentration / C18:1-OH concentration / C18:2 concentration / Gln concentration / PCaa_C32:2 concentration / PCaa_C36:2 concentration / PCae_C32:1 concentration / PCae_C34:2 concentration / PCae_C34:3 concentration / PCae_C36:2 concentration / PCae_C36:3 concentration / PCae_C38:1 concentration / PCae_C38:2 concentration / PCae_C38:3 concentration / PCae_C38:4 concentration / PCae_C40:4 concentration / PCae_C40:5 concentration / SM_C16:1 concentration / alpha-AAA concentration: CRY 1 μM; for C4:1 concentration / C4 concentration / C6 (C4:1-DC) concentration / C10:2 concentration / C12-DC concentration / C12:1 concentration / C18:1-OH concentration / C18:2 concentration / Gln concentration / PCaa_C32:2 concentration / PCaa_C36:2 concentration / PCae_C32:1 concentration / PCae_C34:2 concentration / PCae_C34:3 concentration / PCae_C36:2 concentration / PCae_C36:3 concentration / PCae_C38:1 concentration / PCae_C38:2 concentration / PCae_C38:3 concentration / PCae_C38:4 concentration / PCae_C40:4 concentration / PCae_C40:5 concentration / SM_C16:1 concentration / alpha-AAA concentration: mean ± SD
Outline: as §1

CYP1B1 [4] = assay: Western blot, protein level; format: cell-based, human; conditions: HaCaT WT, 24 h and 48 h
CYP1B1 [5] = assay: Real-time PCR, AHR target gene induction; format: cell-based, human; conditions: for CYP1B1 mRNA induction (in words): 24 h
CYP1A1 [6] = assay: Real-time PCR, AHR target gene induction; format: cell-based, human; conditions: for CYP1A1 mRNA induction (in words): 24 h, BAP/CRY 0.1-3.5 μM
HaCaT AHR-KD cells [7] = assay: MTT assay; format: cell-based, human; conditions: HaCaT AHR-KD, 48 h, up to 20 μM
MTT assay [8] = format: cell-based, human; conditions: human, HaCaT AHR knockdown (AHR-KD) cells
HaCaT WT cells [9] = assay: MTT assay; format: cell-based, human; conditions: HaCaT WT, 48 h, up to 20 μM
HaCaT WT cells [10] = assay: Enzymatic determination of glutamine; format: cell-based, human; conditions: 48 h, BAP 1 μM, CRY 1 μM, DALP 0.01 μM
CYP1A1 [11] = assay: Western blot, protein level; format: cell-based, human; conditions: HaCaT WT, 24 h and 48 h
[12] = test system: carnitine palmitoyltransferase 1 (CPT1); conditions: liver of rats upon treatment; ref [55], [56]; cited from earlier work
[13] = HaCaT cells, 2 and 8 h, up to 1 μM, data not shown

Structure (SMILES)	change of Gln level vs control (in words) (HaCaT WT cells [3])	change of PCaa_C36:2 level vs control (in words) (HaCaT WT cells [3])	C4:1 concentration (HaCaT WT cells [3])	C4 concentration (HaCaT WT cells [3])	C6 (C4:1-DC) concentration (HaCaT WT cells [3])	C10:2 concentration (HaCaT WT cells [3])	C12-DC concentration (HaCaT WT cells [3])	C12:1 concentration (HaCaT WT cells [3])	C18:1-OH concentration (HaCaT WT cells [3])	C18:2 concentration (HaCaT WT cells [3])	Gln concentration (HaCaT WT cells [3])	PCaa_C32:2 concentration (HaCaT WT cells [3])	PCaa_C36:2 concentration (HaCaT WT cells [3])	PCae_C32:1 concentration (HaCaT WT cells [3])	PCae_C34:2 concentration (HaCaT WT cells [3])	PCae_C34:3 concentration (HaCaT WT cells [3])	PCae_C36:2 concentration (HaCaT WT cells [3])	PCae_C36:3 concentration (HaCaT WT cells [3])	PCae_C38:1 concentration (HaCaT WT cells [3])	PCae_C38:2 concentration (HaCaT WT cells [3])	also measured
c1ccc2c(c1)cc1ccc3cccc4ccc2c1c34 [BAP, benzo[a]pyrene]	strongly lowered	increased	1.1 ± 0.1 nmol/g pellet weight	2.5 ± 0.3 nmol/g pellet weight	2.3 ± 0.2 nmol/g pellet weight	1.0 ± 0.1 nmol/g pellet weight	3.8 ± 0.2 nmol/g pellet weight	1.2 ± 0.1 nmol/g pellet weight	0.9 ± 0.1 nmol/g pellet weight	1.0 ± 0.1 nmol/g pellet weight	77.1 ± 18.2 nmol/g pellet weight	103.6 ± 11.5 nmol/g pellet weight	2039.2 ± 198.8 nmol/g pellet weight	198.8 ± 17.1 nmol/g pellet weight	238.2 ± 23.8 nmol/g pellet weight	26.8 ± 3.1 nmol/g pellet weight	354.1 ± 28.2 nmol/g pellet weight	108.6 ± 10.5 nmol/g pellet weight	29.7 ± 2.2 nmol/g pellet weight	74.9 ± 6.3 nmol/g pellet weight	change of Gln level vs control (in words) (HaCaT AHR-KD cells [1]; BAP 1 μM, CRY 1 μM, DALP 0.01 μM): decreased; viability at 48 h, 20 µM (MTT assay [2]): ~80%; PCae_C38:3 concentration (HaCaT WT cells [3]): 33.8 ± 3.9 nmol/g pellet weight; PCae_C38:4 concentration (HaCaT WT cells [3]): 69.0 ± 7.3 nmol/g pellet weight; PCae_C40:4 concentration (HaCaT WT cells [3]): 11.7 ± 1.5 nmol/g pellet weight; PCae_C40:5 concentration (HaCaT WT cells [3]): 30.0 ± 2.5 nmol/g pellet weight; SM_C16:1 concentration (HaCaT WT cells [3]): 35.3 ± 3.4 nmol/g pellet weight; alpha-AAA concentration (HaCaT WT cells [3]): 5.7 ± 1.8 nmol/g pellet weight; change of alpha-AAA level vs control (in words) (HaCaT WT cells [3]): strong down-regulation; change of carnitines (e.g. C18:2) vs control (in words) (HaCaT WT cells [3]): strong up-regulation
c1ccc2c(c1)ccc1c3ccccc3ccc21 [CRY, chrysene]	weakly	increased	0.9 ± 0.2 nmol/g pellet weight	2.3 ± 0.5 nmol/g pellet weight	1.9 ± 0.3 nmol/g pellet weight	0.9 ± 0.1 nmol/g pellet weight	3.3 ± 0.6 nmol/g pellet weight	1.0 ± 0.2 nmol/g pellet weight	0.8 ± 0.1 nmol/g pellet weight	0.8 ± 0.1 nmol/g pellet weight	114.3 ± 12.8 nmol/g pellet weight	127.8 ± 17.3 nmol/g pellet weight	2097.1 ± 262.1 nmol/g pellet weight	231.2 ± 36.0 nmol/g pellet weight	275.4 ± 48.2 nmol/g pellet weight	29.7 ± 5.0 nmol/g pellet weight	385.0 ± 53.6 nmol/g pellet weight	120.5 ± 17.9 nmol/g pellet weight	29.9 ± 5.0 nmol/g pellet weight	78.0 ± 13.3 nmol/g pellet weight	CYP1B1 protein induction (in words) (CYP1B1 [4]): moderate induction; CYP1B1 mRNA induction (in words) (CYP1B1 [5]; HaCaT AHR-KD, CRY 0.1-3.5 μM): no significant induction; CYP1B1 mRNA induction (in words) (CYP1B1 [5]; HaCaT WT, BAP/CRY 0.1-3.5 μM, DALP 0.01-0.03 μM): inducing both genes in WT cells but less strongly; CYP1A1 mRNA induction (in words) (CYP1A1 [6]; HaCaT AHR-KD): no significant induction; CYP1A1 mRNA induction (in words) (CYP1A1 [6]; HaCaT WT, DALP 0.01-0.03 μM): inducing both genes in WT cells but less strongly; cytotoxicity / cell viability (in words) (HaCaT AHR-KD cells [7]): strong cytotoxic effects; EC50 at 48 h (MTT assay [8]): 2000 nM; cytotoxicity / cell viability (in words) (HaCaT WT cells [9]): strong cytotoxic effects; EC50 at 48 h (MTT assay [2]): 3800 nM; relative Gln level, enzymatic assay (in words) (HaCaT WT cells [10]): could not confirm the effect; CYP1A1 protein induction (in words) (CYP1A1 [11]): moderate induction; SM, AC, LPC and BA concentrations vs control (in words) (HaCaT WT cells [3]; 1 μM): remained completely unaffected; PCae_C38:3 concentration (HaCaT WT cells [3]): 34.7 ± 5.8 nmol/g pellet weight; PCae_C38:4 concentration (HaCaT WT cells [3]): 70.5 ± 9.1 nmol/g pellet weight; PCae_C40:4 concentration (HaCaT WT cells [3]): 12.8 ± 2.0 nmol/g pellet weight; PCae_C40:5 concentration (HaCaT WT cells [3]): 33.3 ± 4.2 nmol/g pellet weight; SM_C16:1 concentration (HaCaT WT cells [3]): 35.0 ± 3.8 nmol/g pellet weight; alpha-AAA concentration (HaCaT WT cells [3]): 14.2 ± 3.8 nmol/g pellet weight
c1ccc2c(c1)cc1ccc3cccc4c5ccccc5c2c1c34 [DALP, dibenzo[a,l]pyrene]	strongly lowered	measurable but insignificant decrease	1.3 ± 0.1 nmol/g pellet weight	2.9 ± 0.3 nmol/g pellet weight	2.5 ± 0.2 nmol/g pellet weight	1.1 ± 0.1 nmol/g pellet weight	4.2 ± 0.2 nmol/g pellet weight	1.4 ± 0.1 nmol/g pellet weight	1.0 ± 0.0 nmol/g pellet weight	1.1 ± 0.1 nmol/g pellet weight	65.7 ± 23.9 nmol/g pellet weight	81.9 ± 9.5 nmol/g pellet weight	1417.7 ± 173.7 nmol/g pellet weight	164.7 ± 17.4 nmol/g pellet weight	170.7 ± 25.4 nmol/g pellet weight	20.8 ± 3.3 nmol/g pellet weight	235.3 ± 25.3 nmol/g pellet weight	65.2 ± 8.9 nmol/g pellet weight	18.7 ± 1.2 nmol/g pellet weight	50.7 ± 5.2 nmol/g pellet weight	CYP1B1 protein induction (in words) (CYP1B1 [4]): no induction; CYP1B1 mRNA induction at earlier time-points (in words) (CYP1B1 [5]; [13]): no significant induction; CYP1A1 mRNA induction (in words) (CYP1A1 [6]; HaCaT WT, DALP 0.01-0.03 μM): only weakly increased; CYP1A1 mRNA induction at earlier time-points (in words) (CYP1A1 [6]; [13]): no significant induction; metabolite levels vs control (in words) (HaCaT AHR-KD cells [1]; 0.01 μM): remained virtually unaffected; cytotoxicity / cell viability (in words) (HaCaT AHR-KD cells [7]): remained unaffected; cytotoxicity / cell viability (in words) (HaCaT WT cells [9]): enhanced cytotoxicity; also recorded: very strong cytotoxicity; EC50 at 48 h (MTT assay [2]): 35 nM; relative Gln level, enzymatic assay (in words) (HaCaT WT cells [10]): downregulated approximately two-fold; CYP1A1 protein induction (in words) (CYP1A1 [11]): no induction; PCae_C38:3 concentration (HaCaT WT cells [3]): 18.5 ± 1.8 nmol/g pellet weight; PCae_C38:4 concentration (HaCaT WT cells [3]): 38.1 ± 4.0 nmol/g pellet weight; PCae_C40:4 concentration (HaCaT WT cells [3]): 7.6 ± 0.5 nmol/g pellet weight; PCae_C40:5 concentration (HaCaT WT cells [3]): 16.5 ± 1.5 nmol/g pellet weight; SM_C16:1 concentration (HaCaT WT cells [3]): 25.5 ± 2.1 nmol/g pellet weight; alpha-AAA concentration (HaCaT WT cells [3]): 2.0 ± 1.1 nmol/g pellet weight; change of alpha-AAA level vs control (in words) (HaCaT WT cells [3]): strong down-regulation; change of carnitines (e.g. C18:2) vs control (in words) (HaCaT WT cells [3]): strong up-regulation
Clc1cc2c(cc1Cl)Oc1cc(Cl)c(Cl)cc1O2 [TCDD, 2,3,7,8-tetrachlorodibenzo-p-dioxin]																					increase of carnitine palmitoyltransferase 1 (CPT1) [12]: more than 3 fold
